According to ChEMBL document CHEMBL1122046, “Quaternary heterocyclylamino beta-lactams: a generic alternative to the classical acylamino side chain” (1982):
Converted amounts (≈) assume the structure as drawn.

What was measured:
Assay type in all cases: functional
Escherichia coli = test: MIC against aerobic organism Escherichia coli strain 2891
In short: (§1)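 Agar-dilution MIC in µg/mL against aerobic bacterial strains on tryptocase soy agar, with inoculum applied as spots. Most series used 10^5 cfu per spot, and a later series used 10^4 cfu per spot. In some tables, footnoted strains were instead tested on Mueller-Hinton or nutrient agar. β-Lactamase-producing strains are flagged.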

Klebsiella aerogenes [1] = test: Minimum inhibitory concentration against aerobic organism Enterobacter aerogenes strain 2828; in short: as §1
Enterobacter cloacae = test: Minimum inhibitory concentration against aerobic organism Enterobacter cloacae strain 2646; in short: as §1
Klebsiella pneumoniae [2] = test: Minimum inhibitory concentration against aerobic organism Klebsiella pneumoniae strain 4005; in short: as §1
Morganella morganii = test: Minimum inhibitory concentration against aerobic organism Morganella morganii strain 2833; in short: as §1
Pseudomonas aeruginosa = test: Minimum inhibitory concentration against aerobic organism Pseudomonas aeruginosa strain 2835; in short: as §1
Proteus mirabilis = test: Minimum inhibitory concentration against aerobic organism Proteus mirabilis strain 2830; in short: as §1
Proteus vulgaris = test: Minimum inhibitory concentration against aerobic organism Proteus vulgaris strain 2829; in short: as §1
Salmonella = test: Minimum inhibitory concentration against aerobic organism Salmonella strain 3860; in short: as §1
Staphylococcus aureus [3] = test: Minimum inhibitory concentration against aerobic organism Staphylococcus aureus strain 2865; in short: as §1
Staphylococcus aureus [4] = test: Minimum inhibitory concentration against aerobic organism Staphylococcus aureus strain 2868; settings: Staphylococcus aureus; read-out: MIC; in short: as §1
Enterococcus faecalis = test: Minimum inhibitory concentration against aerobic organism Streptococcus faecalis strain 2864; in short: as §1
Klebsiella aerogenes [5] = test: Minimum inhibitory concentration against aerobic organism Enterobacter aerogenes strain 2906; in short: as §1
Klebsiella pneumoniae [6] = test: Minimum inhibitory concentration against aerobic organism Klebsiella pneumoniae strain 2882; in short: as §1
[7] = Minimum inhibitory concentration against aerobic organism Salmonella schottmuelleri strain 2837; in short: as §1
Serratia marcescens = test: Minimum inhibitory concentration against aerobic organism Serratia marcescens strain 2852; in short: as §1
Streptococcus pyogenes = test: Minimum inhibitory concentration against aerobic organism Streptococcus pyogenes strain 3124; in short: as §1
Shigella = test: Minimum inhibitory concentration against aerobic organism Shigella species strain 2880; in short: as §1
[8] = Escherichia coli, read-out: MIC
[9] = Enterobacter cloacae, read-out: MIC
[10] = Morganella morganii, read-out: MIC
[11] = Proteus mirabilis, read-out: MIC
[12] = Proteus vulgaris, read-out: MIC
[13] = Klebsiella aerogenes, read-out: MIC
[14] = Klebsiella pneumoniae, read-out: MIC
[15] = Serratia marcescens, read-out: MIC
[16] = Streptococcus pyogenes, read-out: MIC

| SMILES | MIC (Escherichia coli; [8]) [µg/mL] | MIC (Klebsiella aerogenes [1]) [µg/mL] | MIC (Enterobacter cloacae; [9]) [µg/mL] | MIC (Klebsiella pneumoniae [2]) [µg/mL] | MIC (Morganella morganii; [10]) [µg/mL] | MIC (Pseudomonas aeruginosa) [µg/mL] | MIC (Proteus mirabilis; [11]) [µg/mL] | MIC (Proteus vulgaris; [12]) [µg/mL] | MIC (Salmonella) [µg/mL] | MIC (Staphylococcus aureus [3]) [µg/mL] | MIC (Staphylococcus aureus [4]) [µg/mL] | MIC (Enterococcus faecalis) [µg/mL] | MIC (Klebsiella aerogenes [5]; [13]) [µg/mL] | MIC (Klebsiella pneumoniae [6]; [14]) [µg/mL] | MIC ([7]; Salmonella, read-out: MIC) [µg/mL] | MIC (Serratia marcescens; [15]) [µg/mL] | MIC (Streptococcus pyogenes; [16]) [µg/mL] | MIC (Shigella; Shigella, read-out: MIC) [µg/mL] | other results |
| --- | --- | --- | --- | --- | --- | --- | --- | --- | --- | --- | --- | --- | --- | --- | --- | --- | --- | --- | --- |
| Cc1ccccc1-[n+]1ccc(N[C@@H]2C(=O)N3C(C(=O)[O-])=C(CSc4nnnn4C)CS[C@H]23)cc1 | 2 (≈ 4.04 µM) | – | > 128 | – | > 128 | > 128 | > 128 | 2 (≈ 4.04 µM) | – | – | 32 (≈ 64.6 µM) | > 128 | > 128 | 128 (≈ 258 µM) | 2 (≈ 4.04 µM) | > 128 | 0.25 (≈ 0.504 µM) | 1 (≈ 2.02 µM) | – |
| O=C([O-])C1=C(CSc2cc[n+](Cc3ccccc3)cc2)CS[C@@H]2[C@H]([N-]c3cc[n+](Cc4ccccc4)cc3)C(=O)N12 | < 0.06 | 1 (≈ 1.72 µM) | < 0.06 | 32 (≈ 55.1 µM) | > 128 | > 128 | 128 (≈ 220 µM) | < 0.06 | 4 (≈ 6.89 µM) | < 0.06 | 0.25 (≈ 0.43 µM) | 64 (≈ 110 µM) | – | – | – | – | – | – | – |
| Cn1nnnc1SCC1=C(C(=O)[O-])N2C(=O)[C@@H](Nc3cc[n+](C)cc3)[C@H]2SC1 (stereo in doubt; 15b) | – | – | – | – | – | > 128 | – | – | – | – | > 128 | > 128 | – | – | – | – | – | – | MIC (Escherichia coli): >128 µg/mL; MIC (Klebsiella aerogenes [5]): 16 µg/mL (≈ 38.1 µM); MIC (Enterobacter cloacae): >128 µg/mL; MIC (Klebsiella pneumoniae [6]): 64 µg/mL (≈ 153 µM); MIC (Morganella morganii): >128 µg/mL; MIC (Proteus mirabilis): >128 µg/mL; MIC (Proteus vulgaris): 4 µg/mL (≈ 9.54 µM); MIC [7]: >128 µg/mL; MIC (Serratia marcescens): 64 µg/mL (≈ 153 µM); MIC (Streptococcus pyogenes): 32 µg/mL (≈ 76.3 µM); MIC (Shigella): >128 µg/mL |
| CC(C)[n+]1ccc(N[C@@H]2C(=O)N3C(C(=O)[O-])=C(CSc4nnnn4C)CS[C@H]23)cc1 | 0.5 (≈ 1.12 µM) | – | 32 (≈ 71.5 µM) | – | > 128 | > 128 | 128 (≈ 286 µM) | < 0.06 | – | – | 32 (≈ 71.5 µM) | 128 (≈ 286 µM) | 128 (≈ 286 µM) | 16 (≈ 35.8 µM) | 0.125 (≈ 0.279 µM) | > 128 | 1 (≈ 2.23 µM) | 0.5 (≈ 1.12 µM) | – |
| CC[n+]1ccc(N[C@@H]2C(=O)N3C(C(=O)[O-])=C(CSc4nnnn4C)CS[C@H]23)cc1 | < 0.5 | – | 2 (≈ 4.61 µM) | – | 0.5 (≈ 1.15 µM) | > 128 | 2 (≈ 4.61 µM) | < 0.06 | – | – | 64 (≈ 148 µM) | > 128 | 0.5 (≈ 1.15 µM) | 1 (≈ 2.31 µM) | 4 (≈ 9.23 µM) | > 128 | 1 (≈ 2.31 µM) | < 0.5 | – |

Continued, in another order:

| MIC (Escherichia coli; [8]) [µg/mL] | MIC (Klebsiella aerogenes [1]) [µg/mL] | MIC (Enterobacter cloacae; [9]) [µg/mL] | MIC (Klebsiella pneumoniae [2]) [µg/mL] | MIC (Morganella morganii; [10]) [µg/mL] | MIC (Pseudomonas aeruginosa) [µg/mL] | MIC (Proteus mirabilis; [11]) [µg/mL] | MIC (Proteus vulgaris; [12]) [µg/mL] | MIC (Salmonella) [µg/mL] | MIC (Staphylococcus aureus [3]) [µg/mL] | MIC (Staphylococcus aureus [4]) [µg/mL] | MIC (Enterococcus faecalis) [µg/mL] | MIC (Klebsiella aerogenes [5]; [13]) [µg/mL] | MIC (Klebsiella pneumoniae [6]; [14]) [µg/mL] | MIC ([7]; Salmonella, read-out: MIC) [µg/mL] | MIC (Serratia marcescens; [15]) [µg/mL] | MIC (Streptococcus pyogenes; [16]) [µg/mL] | MIC (Shigella; Shigella, read-out: MIC) [µg/mL] | SMILES | other results |
| --- | --- | --- | --- | --- | --- | --- | --- | --- | --- | --- | --- | --- | --- | --- | --- | --- | --- | --- | --- |
| < 0.06 | 2 (≈ 4.36 µM) | 0.125 (≈ 0.273 µM) | 32 (≈ 69.8 µM) | > 128 | 64 (≈ 140 µM) | > 128 | 0.25 (≈ 0.545 µM) | 2 (≈ 4.36 µM) | 0.125 (≈ 0.273 µM) | 0.5 (≈ 1.09 µM) | 128 (≈ 279 µM) | – | – | – | – | – | – | O=C([O-])C1=C(C[n+]2ccccc2)CS[C@@H]2[C@H]([N-]c3cc[n+](Cc4ccccc4)cc3)C(=O)N12 | – |
| 0.125 (≈ 0.278 µM) | 32 (≈ 71.2 µM) | 1 (≈ 2.22 µM) | 128 (≈ 285 µM) | > 128 | > 128 | > 128 | 0.25 (≈ 0.556 µM) | 128 (≈ 285 µM) | 8 (≈ 17.8 µM) | > 128 | > 128 | – | – | – | – | – | – | CCO[n+]1ccc(N[C@@H]2C(=O)N3C(C(=O)[O-])=C(CSc4nnnn4C)CS[C@H]23)cc1 | – |
| 0.25 (≈ 0.476 µM) | – | 8 (≈ 15.2 µM) | – | 16 (≈ 30.4 µM) | > 64 | 16 (≈ 30.4 µM) | < 0.06 | – | – | 8 (≈ 15.2 µM) | > 64 | 4 (≈ 7.61 µM) | 0.5 (≈ 0.951 µM) | 0.125 (≈ 0.238 µM) | 64 (≈ 122 µM) | < 0.06 | 0.5 (≈ 0.951 µM) | COc1ccc(C[n+]2ccc(N[C@@H]3C(=O)N4C(C(=O)[O-])=C(CSc5nnnn5C)CS[C@H]34)cc2)cc1 | – |
| 0.06 (≈ 0.124 µM) | – | 8 (≈ 16.5 µM) | – | > 128 | 128 (≈ 264 µM) | 16 (≈ 33 µM) | < 0.25 | – | – | 2 (≈ 4.12 µM) | 128 (≈ 264 µM) | 8 (≈ 16.5 µM) | 0.06 (≈ 0.124 µM) | 0.0075 (≈ 0.0154 µM) | 128 (≈ 264 µM) | 0.03 (≈ 0.0618 µM) | 0.0075 (≈ 0.0154 µM) | Cn1nnnc1SCC1=C(C(=O)[O-])N2C(=O)[C@@H](Nc3cc[n+](Cc4ccco4)cc3)[C@H]2SC1 | – |
| 0.5 (≈ 0.9 µM) | – | 64 (≈ 115 µM) | – | 32 (≈ 57.6 µM) | > 64 | > 64 | 0.25 (≈ 0.45 µM) | – | – | 8 (≈ 14.4 µM) | > 64 | 8 (≈ 14.4 µM) | 0.5 (≈ 0.9 µM) | 0.5 (≈ 0.9 µM) | 64 (≈ 115 µM) | 0.125 (≈ 0.225 µM) | 0.25 (≈ 0.45 µM) | COc1ccc(C[n+]2ccc(N[C@@H]3C(=O)N4C(C(=O)[O-])=C(CSc5nnnn5C)CS[C@H]34)cc2)cc1OC | – |
